# Diaph inh CS – diaphorase inhibitors and chemical oxidizers, primary screen, counter-screen for diaphorase-coupled primary assays, biochemical, uHTS, resorufin fluorescence | actives 0.69% (n = 190,000) | AID 1217, 2008 | diaphorase resazurin-to-resorufin fluorescence, NADH, 16 min; bacterial (C. kluyveri) enzyme, not human | inhibition, % at 20 µM;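 active means primary screen inhibition at 20 µM above a set limit, cut at about 50% in these data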;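 further: plate controls were DMSO with full reaction for no effect and wells lacking NADH for full effect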
#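 Assay system: diaphorase enzyme from Clostridium kluyveri. Quantity: enzyme working solution with 0.14 U/mL diaphorase. Schedule: reaction incubation of 16 min at room temperature. Technique: resorufin fluorescence, excitation 544 nm, emission 590 nm. Controls: No-NADH positive control and DMSO neutral control.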
# KCC2 mod – KCC2 cotransporter modulators, thallium flux, primary screen, cell-based, HEK293 KCC2, FluoZin-2 fluorescence, MLSMR. actives 2.2% (n = 190,000). Solute carrier family 12 member 5 (Homo sapiens), Q9H2X9. B-score of Tl+ flux slope (higher = more flux/activation; lower = inhibition) at 10 µM. AID 1456, 2008. KCC2 cells, thallium flux FluoZin-2 fluorescence;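 active means thallium flux slope and its plate-corrected score both differing from the plate sample mean at a set confidence after two filtering rounds, in either direction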;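 further: slope of fluorescence scaled to starting intensity during 10 to 20 s after thallium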
# Lmaj promast – Leishmania major promastigote growth inhibition, primary screen; Leishmania major promastigotes, resazurin fluorescence viability; inhibition, % at 10 µM; actives 9% (n = 200,000); in the data active means inhibition above about 50%;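 further: promastigotes grown with compound for 44 hours at 28 °C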
# WT yeast gro inh – growth inhibition of WT strain, primary screen, mitochondrial fusion inhibitor project, WT and mutant strains, chemical genetic. AID 1362, 2008. mitochondrial fusion phenotypic screen. actives 2.1% (n = 190,000). inhibition, % at 10 µM; in the data active means inhibition above about 58%; tested in S. cerevisiae
# ROMK mod – ROMK potassium channel modulators, primary screen, cell-based, thallium flux, MLSMR library; ATP-sensitive inward rectifier potassium channel 1 (Homo sapiens), P48048; Tet-inducible ROMK, thallium flux fluorescence; actives lie on both sides; B-score at 10 µM; actives 2% (n = 130,000);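 active means signal ratio slope over the read window, or its plate-corrected B-score, at least 3 SD from the plate mean, either direction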;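 further: B-score of the F/F0 ratio slope over 7 to 12 s after thallium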
# Target sequence (P48048 whole entry, looked up): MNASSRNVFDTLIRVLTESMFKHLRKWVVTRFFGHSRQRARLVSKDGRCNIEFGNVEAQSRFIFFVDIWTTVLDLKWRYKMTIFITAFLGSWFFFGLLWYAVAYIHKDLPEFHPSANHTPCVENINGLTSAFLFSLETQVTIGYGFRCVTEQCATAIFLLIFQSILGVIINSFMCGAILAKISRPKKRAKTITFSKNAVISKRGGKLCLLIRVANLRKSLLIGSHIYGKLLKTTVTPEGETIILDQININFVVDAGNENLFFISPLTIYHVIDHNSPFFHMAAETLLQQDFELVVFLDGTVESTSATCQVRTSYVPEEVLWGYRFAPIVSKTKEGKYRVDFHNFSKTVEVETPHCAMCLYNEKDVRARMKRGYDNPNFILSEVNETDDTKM
# Diaphorase act – compounds boosting diaphorase resazurin reduction – biochemical, uHTS, resorufin fluorescence, counter-screen for diaphorase-coupled primary assays, primary screen; Diaphorase/resazurin coupled assay, 16 min; hits give high values; 1 = vehicle wells, 0 = NADH-free wells; activation factor at 20 µM; actives 0.005% (n = 190,000);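 active means diaphorase activity raised at least twofold by the compound at 20 µM; inactive means activation factor below 2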
#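 Assay system: bacterial diaphorase enzyme (C. kluyveri) / Input: enzyme 0.07 U/mL final / Medium: 50 mM HEPES pH 7.4 with 4.542 mM MgCl2, 0.005% Tween 20 / Doses: single compound dose of 20 µM, 1% DMSO final / Incubation: 16 min enzyme reaction, ambient temperature / Signal: fluorescence, excitation 544 nm and emission 590 nm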
# KCC2 sec1 – KCC2 modulators in sodium-free buffer, confirmation, cell-based, HEK293 KCC2, thallium flux, secondary assay | FluoZin2 fluorescence; hits give high values | shares compounds with KCC2 mod | actives 15% (n = 3,700) | normalised thallium flux (F/F0 slope) at 10 µM;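 active means thallium flux slope above the same plate's solvent-only control mean plus 3 SD; inconclusive means the two replicate wells disagree; inactive means no significant difference from solvent-only control wells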
# KCC2 bumet counter – thallium flux persisting under bumetanide in KCC2 cells, confirmation, counter-screen for KCC2 modulator project, cell-based, HEK293 KCC2, FluoZin2, secondary assay 3; shares compounds with KCC2 mod; HEK293-KCC2 + bumetanide/ouabain; hits give high values; normalized thallium flux at 10 µM; actives 49% (n = 3,700); AID 1714, 2009;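 active means thallium entry rate above the same plate's blocked-transporter control wells by more than 3 SD; inconclusive means the two repeat wells disagree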;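 further: raw slope of fluorescence over initial fluorescence between 10 and 20 s after thallium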
# KCC2 sec2 – KCC2 modulators without ouabain present, confirmation, cell-based, HEK293 KCC2, thallium flux, FluoZin2, secondary assay 2 | actives 23% (n = 3,700) | normalized thallium flux at 10 µM | thallium flux FluoZin2 fluorescence; actives lie on both sides; F/F0 rise rate, 10–20 s post-thallium | AID 1715, 2009 | shares compounds with KCC2 mod;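 active means thallium flux slope more than 3 SD above or below the plate's solvent-only control mean, mostly below; inconclusive means the two repeat wells disagreed; inactive means no significant shift from solvent-only controls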;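 further: raw slope with 0.1% DMSO as baseline and bumetanide as block control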
# HEK293 Tl flux – thallium flux modulation in parental HEK cells, confirmation, counter-screen for KCC2 modulator project, cell-based, counterscreen 1. HEK293 parental cells, thallium flux FluoZin2, ouabain; baseline-ratio fluorescence slope, 10–20 s after thallium. AID 1716, 2009. thallium flux rate (normalised fluorescence) at 10 µM. actives 46% (n = 3,700). shares compounds with KCC2 mod;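 active means thallium flux rate significantly above the same plate's solvent-only control wells, beyond their mean plus 3 SD; inconclusive means the two replicate wells gave conflicting results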
# KCC2 retest ouab – KCC2 inhibitors and activators, ouabain retest, confirmation, HEK-KCC2 cells. actives 48% (n = 3,700). HEK293-KCC2, thallium flux FluoZin2 fluorescence; bidirectional: low = inhibitor, high = activator. raw Tl+ flux slope (below DMSO = inhibition, above = activation) at 10 µM. shares compounds with KCC2 mod;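 active means thallium flux slope beyond 3 SD from same-plate DMSO control mean in most replicates, usually higher, sometimes lower; inconclusive means repeat tests gave conflicting results; inactive means no significant difference from controls in most replicates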;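 further: slope of initial-normalized fluorescence between seconds 10 and 20 after thallium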
# HEK293 Tl flux2 – native HEK Tl+ uptake effects, second counter-screen – HEK cells, counterscreen 2, counter-screen for KCC2 modulator project, confirmation | HEK293 parental, thallium flux FluoZin-2 fluorescence slope | actives 33% (n = 3,700) | thallium flux slope at 10 µM | shares compounds with KCC2 mod;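 active means thallium flux slope above the same plate's solvent-control mean plus 3 SD in both duplicate wells; inconclusive means duplicate wells that disagreed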;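 further: run without ouabain in cells lacking the KCC2 cotransporter; slope of fluorescence scaled to its starting value between 10 and 20 s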
# * marks the source's active call; other numbers are inactive results; ? = inconclusive; . = not tested or not shown. An excerpt weighted towards active compounds, which were near 12% of everything screened.
SMILES,Diaph inh CS,KCC2 mod,Lmaj promast,WT yeast gro inh,ROMK mod,Diaphorase act,KCC2 sec1,KCC2 bumet counter,KCC2 sec2,HEK293 Tl flux,KCC2 retest ouab,HEK293 Tl flux2
C=C1c2cc3c(cc2NC(=S)N1Cc1ccccc1)OCO3,.,53.2*,.,.,.,.,0.0157*,0.0989*,0.0324,0.0353*,0.0473*,0.0159*
CCn1ncc([N+](=O)[O-])c1C(=O)N1CCCC1,7.4,0.669,-1.7,-6.6,0.00235,0.9,.,.,.,.,.,.
Cc1ccc(SC[C@H](CC(C)C)N2CCN(CCc3ccccc3)CCC2=O)cc1,.,-4.39*,.,.,.,.,0.00788,0.00527,0.0319,0.00713,0.0174*,0.00967
O=C(CSc1nc(-c2ccc(F)cc2)cs1)N1CCN(C(=O)c2ccco2)CC1,26.6,-3.06*,-11.2,10.2,.,0.7,0.00739,0.00608,0.0288,0.00609,0.0148*,0.00901
CCC1(c2ccc(Cl)cc2)NC(=S)N(c2ccc(C)cc2)N1 (stereo not given),25.9,51.5*,-13.4,67.8*,0.685,0.7,0.0406*,0.0959*,?,0.083*,0.0744*,0.0278*
CCc1nn(CC(=O)Nc2cc(C)ccc2C)c(=N)s1,12.9,0.304,-5.7,10.6,0.00232,0.9,.,.,.,.,.,.
COc1cc(/C=N/NC(=O)c2cccc([N+](=O)[O-])c2)cc(OC)c1O,13.0,0.0757,9.6,9.9,.,0.9,.,.,.,.,.,.
COc1ccc(S(=O)(=O)Nc2ccc(S(=O)(=O)Nc3ccc(F)cc3)cc2)cc1C,34.8,0.707,8.0,5.4,.,0.7,.,.,.,.,.,.
CC(C)(C)C(=O)Nc1sc2c(c1C(=O)Nc1ccccn1)CCCC2,9.2,.,16.0,-2.1,.,0.9,.,.,.,.,.,.
CCCN1C(=O)/C(=C/c2ccc(C)o2)NC1=S,11.7,82.7*,5.4,-0.2,0.101,0.9,0.0216*,0.12*,?,0.0495*,0.0846*,0.0178*
CN1CCN(C(=S)c2cn(Cc3ccccc3)c3ccccc23)CC1,23.7,-0.212,22.3,19.2,-0.285,0.8,.,.,.,.,.,.
COc1ccc(C/C(C)=N/NC(=S)Nc2ccccc2F)cc1,1.3,55.4*,-9.9,-8.0,0.206,1,0.0107,0.036*,0.0404,?,0.0391*,?
Cc1ccc(-n2nnnc2SC(C)C(=O)NCC(=O)Nc2ccc(F)c(F)c2F)c(C)c1 (stereo not given),20.0,-0.932,2.7,-3.1,-1.06,0.8,.,.,.,.,.,.
Cc1nn(Cc2ccccc2Cl)c2sc(C(=O)NC(C)(C)C)cc12,12.4,-0.701,38.4,5.2,.,0.9,.,.,.,.,.,.
S=c1[nH]nc(-c2ccccn2)n1/N=C/c1ccc(-c2ccccc2Cl)o1,20.7,132*,-4.6,42.7,0.327,0.8,0.122*,0.138*,0.0307,0.131*,0.148*,0.0132*
O=C1NCC(COCc2ccco2)O1 (stereo not given),12.6,-4.83*,-2.1,-0.3,-0.278,0.9,0.0174,0.00489,0.0273,?,0.0167,0.0116
O=C(OCCCCN1C(=O)c2ccccc2C1=O)c1n[nH]c2ccccc12,15.7,-2.92*,21.4,5.5,.,0.8,0.00476,0.00674*,0.0282,?,?,0.0105
CC1Cc2ccccc2N1C(=O)c1ccc(N2CCCC2)c([N+](=O)[O-])c1 (stereo not given),18.0,-6.53*,12.5,19.0,.,0.8,0.00681,0.00467,0.0197*,0.00712,0.0126*,0.0104
CS(=O)(=O)N(CC(=O)N1CCCC1)c1ccc2c(c1)OCCO2,4.7,.,4.3,-18.7,-0.0325,1,0.0073,0.00505,0.0302,0.00839,0.0179,0.0114
COc1cccc(OCCNc2cc(N3CCOCC3)ccc2[N+](=O)[O-])c1,17.6,-0.266,4.4,16.0,-0.821,0.8,.,.,.,.,.,.
COc1ccc2[nH]cc(/C=C/C(=O)c3ccccc3)c2c1,.,0.169,.,.,.,.,.,.,.,.,.,.
CC(C)C[C@H](NC(=O)c1nc[nH]c1C(=O)NCCCCCNC(=O)OC(C)(C)C)C(=O)OCc1ccccc1,44.3,-1.02,20.8,-0.5,.,0.6,.,.,.,.,.,.
Cn1c(CSc2nc3ccccc3s2)nnc1SCC(=O)NCc1ccccn1,-4.6,-3.98*,-7.8,-6.0,0.474,1,0.00694,0.00442,0.0304,0.00739,?,0.0095
CCc1cc2cccc(C)c2nc1SCC(=O)N1CCN(C(=O)c2ccco2)CC1,21.0,-3.19*,3.9,16.9,.,0.8,0.0157,0.00426,0.0211*,0.00466*,0.0126*,0.00722*
S=c1[nH]nc(-c2cc(-c3ccccc3)n[nH]2)n1/N=C/c1ccc(Cl)c(Cl)c1,.,0.304,.,.,-1.63,.,.,.,.,.,.,.
O=[N+]([O-])c1cc(Cl)c(O)c2ncccc12,41.1,4.53*,13.7,55.8,-1.84,0.6,0.0133*,0.0161*,0.0319,0.0105*,?,?
O=C(N/N=C/c1cn(-c2cccs2)nc1-c1ccccc1)c1ccccc1O,4.7,5.44*,99.4*,60.1*,-0.0884,1,0.00963,0.019*,0.0325,0.0106*,0.0226,?
COc1ccc(CCn2c(=O)[nH]c3cc(C(=O)N4CCN(c5ccccn5)CC4)ccc3c2=O)cc1OC,7.7,-0.636,-2.7,0.8,-1.08,0.9,.,.,.,.,.,.
